Measured values reported in ChEMBL document CHEMBL1123602, “Synthesis and biological properties of N3-(4-methoxyfumaroyl)-L-2,3-diaminopropanoic acid dipeptides, a novel group of antimicrobial agents” (1987).
≈ marks a conversion by molar mass, not a printed value.

What was measured:
Escherichia coli = assay: Antimicrobial activity against the strain of Escherichia coli(ATCC 9637); format: functional
Method in brief: (§1)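 Agar dilution MIC on minimal agar Davis medium with 0.1% yeast extract and 0.1% casamino acids containing compound at 200 to 0.2 μg/mL (twofold steps). Cells at 10⁵ cfu/mL were loop-applied to the surface and incubated 24 h at 37 °C. Plates were read visually; MIC is the lowest concentration giving complete growth inhibition.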

Staphylococcus aureus = assay: Antimicrobial activity against the strain of Staphylococcus aureus (209P); format: functional; method in brief: as §1
Candida albicans [1] = assay: Antimicrobial activity against the strain of Candida albicans(AMB 25); format: functional
Method in brief: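 MIC by serial twofold dilution, 200 to 0.2 μg/mL, in YNB with 1% glucose. The inoculum was 10⁴ cfu/mL of an overnight culture grown in the same medium, incubated 48 h at 30 °C. Growth was read turbidimetrically; MIC is the lowest concentration giving complete growth inhibition.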

Bacillus pumilus [2] = assay: Antimicrobial activity against the strain of Bacillus pumilus(1697); format: functional; method in brief: as §1
Shigella sonnei [3] = assay: Antimicrobial activity against the strain of Shigella sonnei(433); format: functional; method in brief: as §1
Candida albicans [4] = assay: Antifungal activity against Candida albicans ATCC 26278 strain in medium after incorporation of 10 nmol of Met-Val dipeptide antagonist per disk.; format: functional
Method in brief: (§2)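 Disk diffusion with the antagonist (GlcNAc or dipeptide) applied to the same 6.35-mm disk as the FMDP dipeptide. Base layer is YNB with 1% glucose and 1% agar, seeded with 10⁴ cfu/mL C. albicans from an overnight Sabouraud culture. Peptides were dissolved in water. Inhibition zones were measured after 48 h at 30 °C.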

Candida albicans [5] = assay: Antifungal activity against Candida albicans ATCC 26278 strain in YNB medium after incorporation of 10 ug per disk.; format: functional
Method in brief: (§3)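 C. albicans disk diffusion. YNB medium with 1% glucose and 1% agar was seeded with 10⁴ cfu/mL cells from an overnight Sabouraud culture and poured into dishes. Water-dissolved peptide was loaded onto 6.35-mm paper disks, which were placed on the agar. Zones of inhibition were measured after 48 h at 30 °C.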

Candida albicans [6] = assay: Antifungal activity against Candida albicans ATCC 26278 strain in medium after incorporation of 10 nmol of Leu-Met dipeptide antagonist per disk.; format: functional; method in brief: as §2
Candida albicans [7] = assay: Antifungal activity against Candida albicans ATCC 26278 strain in medium after incorporation of 10 nmol of GlcNAc antagonist per disk.; format: functional; method in brief: as §2
Candida albicans [8] = assay: Antifungal activity against Candida albicans ATCC 26278 strain in YNB medium after incorporation of 20 ug per disk.; format: functional; method in brief: as §3
Shigella sonnei [9] = assay: Antibacterial activity against Shigella sonnei 433 strain in medium after incorporation of 10 nmol of Met-Val dipeptide antagonist per disk.
Shigella sonnei [10] = assay: Antibacterial activity against Shigella sonnei 433 strain in medium after incorporation of 10 nmol of Leu-Met dipeptide antagonist per disk.
Bacillus pumilus [11] = assay: Antibacterial activity against Bacillus pumilus CCM 1697 strain in medium after incorporation of 10 nmol of Met-Val dipeptide antagonist per disk.
Shigella sonnei [12] = assay: Antibacterial activity against Shigella sonnei 433 strain in medium after incorporation of 10 nmol of GlcNAc antagonist per disk.
Bacillus pumilus [13] = assay: Antibacterial activity against Bacillus pumilus CCM 1697 strain in medium*after incorporation of 10 nmol of GlcNAc antagonist per disk.
Bacillus pumilus [14] = assay: Antibacterial activity against Bacillus pumilus CCM 1697 strain in medium after incorporation of 10 nmol of Leu-Met dipeptide antagonist per disk.
Candida albicans [15] = assay: Activity against Candida albicans ATCC 26278 strain in YNB medium after incorporation of 10 ug per disk expressed as zone size; format: functional; method in brief: as §3
Candida albicans [16] = assay: Activity against Candida albicans ATCC 26278 strain in YNB medium after incorporation of 20 ug per disk expressed as zone size; format: functional; method in brief: as §3

SMILES | MIC (Escherichia coli) | MIC (Staphylococcus aureus) | MIC (Candida albicans [1]) | MIC (Bacillus pumilus [2]) | MIC (Shigella sonnei [3]) | also measured
COC(=O)/C=C/C(=O)NC[C@@H](NC(=O)[C@@H](N)C(C)C)C(=O)O | 100 µg/mL (≈ 317 µM) | 12.5 µg/mL (≈ 39.6 µM) | 1.56 µg/mL (≈ 4.95 µM) | 0.8 µg/mL (≈ 2.54 µM) | 1.56 µg/mL (≈ 4.95 µM) | 
COC(=O)/C=C/C(=O)NC[C@@H](N)C(=O)O | > 200 µg/mL | > 200 µg/mL | > 200 µg/mL | > 200 µg/mL | > 200 µg/mL | 
COC(=O)/C=C/C(=O)NC[C@@H](NC(=O)[C@@H](N)CCSC)C(=O)O | 100 µg/mL (≈ 288 µM) | 50 µg/mL (≈ 144 µM) | 0.8 µg/mL (≈ 2.3 µM) | 3.12 µg/mL (≈ 8.98 µM) | 3.12 µg/mL (≈ 8.98 µM) | 
COC(=O)/C=C/C(=O)NC[C@@H](N)C(=O)N[C@@H](CCSC)C(=O)O | > 200 µg/mL | > 200 µg/mL | 1.56 µg/mL (≈ 4.49 µM) | > 200 µg/mL | > 200 µg/mL | Zone size (Candida albicans [4]): 0 mm; Zone size (Candida albicans [5]): 31 mm; Zone size (Candida albicans [6]): 0 mm; Zone size (Candida albicans [7]): 0 mm; Zone size (Candida albicans [8]): 35 mm
COC(=O)/C=C/C(=O)NC[C@@H](NC(=O)[C@@H](N)CC(C)C)C(=O)O | 100 µg/mL (≈ 304 µM) | 12.5 µg/mL (≈ 38 µM) | 0.8 µg/mL (≈ 2.43 µM) | 1.56 µg/mL (≈ 4.74 µM) | 1.56 µg/mL (≈ 4.74 µM) | Zone size (Candida albicans [4]): 0 mm; Zone size (Candida albicans [5]): 39 mm; Zone size (Candida albicans [6]): 0 mm; Zone size (Candida albicans [7]): 0 mm; Zone size (Candida albicans [8]): 41 mm
CCCC[C@H](N)C(=O)N[C@H](CNC(=O)/C=C/C(=O)OC)C(=O)O | 100 µg/mL (≈ 304 µM) | 25 µg/mL (≈ 75.9 µM) | 0.8 µg/mL (≈ 2.43 µM) | 0.4 µg/mL (≈ 1.21 µM) | 3.12 µg/mL (≈ 9.47 µM) | Zone size (Shigella sonnei [9]): 10 mm; Zone size (Shigella sonnei [10]): 11 mm; Zone size (Bacillus pumilus [11]): 0 mm; Zone size (Shigella sonnei [12]): 0 mm; Zone size (Bacillus pumilus [13]): 0 mm; Zone size (Bacillus pumilus [14]): 0 mm
COC(=O)/C=C/C(=O)NC[C@@H](NC(=O)[C@@H](N)Cc1ccccc1)C(=O)O | > 200 µg/mL | 100 µg/mL (≈ 275 µM) | 12.5 µg/mL (≈ 34.4 µM) | 6.25 µg/mL (≈ 17.2 µM) | 12.5 µg/mL (≈ 34.4 µM) | 
C[C@@H]([C@H](N)C(=O)N[C@H](C(=O)O)[C@H]1O[C@@H](n2ccc(=O)[nH]c2=O)[C@H](O)[C@@H]1O)[C@H](O)c1ccc(O)cn1.C[C@@H]([C@H](N)C(=O)N[C@H](C(=O)O)[C@H]1O[C@H](n2cc(C=O)nc2O)[C@H](O)[C@@H]1O)[C@H](O)c1ccc(O)cn1 |  |  |  |  |  | Zone size (Candida albicans [15]): 25 mm; Zone size (Candida albicans [16]): 28 mm
CCC[C@H](NC(=O)[C@H](N)CNC(=O)/C=C/C(=O)OC)C(=O)O | > 200 µg/mL | 100 µg/mL (≈ 317 µM) | 6.25 µg/mL (≈ 19.8 µM) | > 200 µg/mL | > 200 µg/mL | 
COC(=O)/C=C/C(=O)NC[C@@H](N)C(=O)N[C@H](C(=O)O)C(C)C | > 200 µg/mL | 100 µg/mL (≈ 317 µM) | 6.25 µg/mL (≈ 19.8 µM) | > 200 µg/mL | > 200 µg/mL | 
COC(=O)/C=C/C(=O)NC[C@@H](N)C(=O)N[C@@H](CC(C)C)C(=O)O | > 200 µg/mL | 100 µg/mL (≈ 304 µM) | 3.12 µg/mL (≈ 9.47 µM) | > 200 µg/mL | > 200 µg/mL | 
COC(=O)/C=C/C(=O)NC[C@@H](NC(=O)[C@H](C)N)C(=O)O | 100 µg/mL (≈ 348 µM) | 50 µg/mL (≈ 174 µM) | 0.8 µg/mL (≈ 2.78 µM) | 1.56 µg/mL (≈ 5.43 µM) | 3.12 µg/mL (≈ 10.9 µM) | 
COC(=O)/C=C/C(=O)NC[C@@H](NC(=O)[C@@H](N)Cc1ccc(O)cc1)C(=O)O | > 200 µg/mL | 100 µg/mL (≈ 264 µM) | 50 µg/mL (≈ 132 µM) | 12.5 µg/mL (≈ 32.9 µM) | 25 µg/mL (≈ 65.9 µM) | 
COC(=O)/C=C/C(=O)NC[C@@H](NC(=O)[C@@H](N)CCCCN)C(=O)O | > 200 µg/mL | > 200 µg/mL | > 200 µg/mL | 100 µg/mL (≈ 290 µM) | > 200 µg/mL | 
COC(=O)/C=C/C(=O)NC[C@@H](N)C(=O)N[C@@H](C)C(=O)O | > 200 µg/mL | > 200 µg/mL | 3.12 µg/mL (≈ 10.9 µM) | > 200 µg/mL | > 200 µg/mL | 
COC(=O)/C=C/C(=O)NC[C@@H](N)C(=O)N[C@H](CNC(=O)/C=C/C(=O)OC)C(=O)O | > 200 µg/mL | > 200 µg/mL | > 200 µg/mL | > 200 µg/mL | > 200 µg/mL | 
CCC[C@H](N)C(=O)N[C@H](CNC(=O)/C=C/C(=O)OC)C(=O)O | 100 µg/mL (≈ 317 µM) | 12.5 µg/mL (≈ 39.6 µM) | 0.4 µg/mL (≈ 1.27 µM) | 0.4 µg/mL (≈ 1.27 µM) | 3.12 µg/mL (≈ 9.89 µM) | Zone size (Candida albicans [5]): 40 mm; Zone size (Candida albicans [8]): 42 mm
COC(=O)/C=C/C(=O)NC[C@@H](N)C(=O)N[C@@H](Cc1ccccc1)C(=O)O | > 200 µg/mL | > 200 µg/mL | 1.56 µg/mL (≈ 4.29 µM) | > 200 µg/mL | > 200 µg/mL | 
COC(=O)/C=C/C(=O)NC[C@@H](N)C(=O)NCC(=O)O | > 200 µg/mL | > 200 µg/mL | > 200 µg/mL | > 200 µg/mL | > 200 µg/mL | 
COC(=O)/C=C/C(=O)NC[C@@H](NC(=O)CN)C(=O)O | > 100 µg/mL | > 200 µg/mL | 12.5 µg/mL (≈ 45.7 µM) | 25 µg/mL (≈ 91.5 µM) | 50 µg/mL (≈ 183 µM) | 
COC(=O)/C=C/C(=O)NC[C@@H](N)C(=O)N[C@@H](Cc1ccc(O)cc1)C(=O)O | > 200 µg/mL | > 200 µg/mL | 25 µg/mL (≈ 65.9 µM) | > 200 µg/mL | > 200 µg/mL | 
Clc1ccccc1C(c1ccccc1)(c1ccccc1)n1ccnc1 [CLOTRIMAZOLE] |  |  |  |  |  | Zone size (Candida albicans [5]): 17 mm; Zone size (Candida albicans [8]): 21 mm
Nc1nc(=O)[nH]cc1F [FLUCYTOSINE] |  |  |  |  |  | Zone size (Candida albicans [5]): 35 mm; Zone size (Candida albicans [8]): 39 mm
Clc1ccc(COC(Cn2ccnc2)c2ccc(Cl)cc2Cl)c(Cl)c1 (stereo unspecified) [MICONAZOLE] |  |  |  |  |  | Zone size (Candida albicans [15]): 27 mm; Zone size (Candida albicans [16]): 32 mm
